Experimental data reported in ChEMBL document CHEMBL3124849, “Total synthesis of burkholdacs A and B and 5,6,20-tri-epi-burkholdac A: HDAC inhibition and antiproliferative activity” (Eur J Med Chem, 2014).
One block for each compound: values may come before it.

How the values were obtained:
SF-295 = test: Cytotoxicity against human SF295 cells by SRB assay; assay type: functional
Procedure, shortened: (§1)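 Tested at the Japanese Foundation for Cancer Research panel of 39 human cancer cell lines. Five concentrations per compound, spanning 10^-10 to 10^-6 M or 10^-8 to 10^-4 M. Growth measured by sulforhodamine B colorimetry. GI50 is the concentration giving 50% growth inhibition relative to control.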

HT-29 = test: Cytotoxicity against human HT-29 cells by SRB assay; assay type: functional; procedure, shortened: as §1
MDA-MB-231 = test: Cytotoxicity against human MDA-MB-231 cells by SRB assay; assay type: functional; procedure, shortened: as §1
SNB-75 = test: Cytotoxicity against human SNB75 cells by SRB assay; assay type: functional; procedure, shortened: as §1
SF-539 = test: Cytotoxicity against human SF539 cells by SRB assay; assay type: functional; procedure, shortened: as §1
LOX IMVI = test: Cytotoxicity against human LOXIMVI cells by SRB assay; assay type: functional; procedure, shortened: as §1
HCC 2998 = test: Cytotoxicity against human HCC2998 cells by SRB assay; assay type: functional; procedure, shortened: as §1
[1] = Selectivity index, ratio of IC50 for mouse HDAC6 to IC50 for human HDAC1
Procedure, shortened: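 Ratio of HDAC6 IC50 to HDAC1 IC50. Both enzymes were FLAG-immunopurified from transfected 293T cells: human HDAC1 and mouse HDAC6. Each was assayed on Ac-KGLGK(Ac)-MCA with 100 µM DTT at 37 °C for 30 min, developed with trypsin, and AMC read by fluorescence. IC50s are means of ≥3 curves.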

St-4 = test: Cytotoxicity against human St-4 cells by SRB assay; assay type: functional; procedure, shortened: as §1
[2] = Cytotoxicity against human DMS114 cells by SRB assay; assay type: functional; details: DMS-114; procedure, shortened: as §1
NCI-H460 = test: Cytotoxicity against human NCI-H460 cells by SRB assay; assay type: functional; procedure, shortened: as §1
[3] = Cytotoxicity against human MKN45 cells by SRB assay; assay type: functional; details: MKN-45; procedure, shortened: as §1
U-251 = test: Cytotoxicity against human U251 cells by SRB assay; assay type: functional; procedure, shortened: as §1
[4] = Cytotoxicity against human BSY1 cells by SRB assay; assay type: functional; details: BSY-1; procedure, shortened: as §1
NCI-H522 = test: Cytotoxicity against human NCI-H522 cells by SRB assay; assay type: functional; procedure, shortened: as §1
[5] = Cytotoxicity against human HBC5 cells by SRB assay; assay type: functional; procedure, shortened: as §1
SF-268 = test: Cytotoxicity against human SF268 cells by SRB assay; assay type: functional; procedure, shortened: as §1
SK-OV-3 = test: Cytotoxicity against human SKOV3 cells by SRB assay; assay type: functional; procedure, shortened: as §1
MCF7 = test: Cytotoxicity against human MCF7 cells by SRB assay; assay type: functional; procedure, shortened: as §1
DU-145 = test: Cytotoxicity against human DU145 cells by SRB assay; assay type: functional; procedure, shortened: as §1
A549 = test: Cytotoxicity against human A549 cells by SRB assay; assay type: functional; procedure, shortened: as §1
HCT-116 = test: Cytotoxicity against human HCT116 cells by SRB assay; assay type: functional; procedure, shortened: as §1
[6] = Cytotoxicity against human MKN74 cells by SRB assay; assay type: functional; details: MKN-74; procedure, shortened: as §1
PC-3 = test: Cytotoxicity against human PC3 cells by SRB assay; assay type: functional; procedure, shortened: as §1
OVCAR-3 = test: Cytotoxicity against human OVCAR3 cells by SRB assay; assay type: functional; procedure, shortened: as §1
Histone deacetylase 1 [7] = target: T1, Histone deacetylase 1 (Homo sapiens, UniProt Q13547); test: Inhibition of human HDAC1 expressed in human 293T cells using Ac-KGLGK(Ac)-MCA as substrate after 30 mins by fluorescence assay
T1 sequence (Q13547 whole entry): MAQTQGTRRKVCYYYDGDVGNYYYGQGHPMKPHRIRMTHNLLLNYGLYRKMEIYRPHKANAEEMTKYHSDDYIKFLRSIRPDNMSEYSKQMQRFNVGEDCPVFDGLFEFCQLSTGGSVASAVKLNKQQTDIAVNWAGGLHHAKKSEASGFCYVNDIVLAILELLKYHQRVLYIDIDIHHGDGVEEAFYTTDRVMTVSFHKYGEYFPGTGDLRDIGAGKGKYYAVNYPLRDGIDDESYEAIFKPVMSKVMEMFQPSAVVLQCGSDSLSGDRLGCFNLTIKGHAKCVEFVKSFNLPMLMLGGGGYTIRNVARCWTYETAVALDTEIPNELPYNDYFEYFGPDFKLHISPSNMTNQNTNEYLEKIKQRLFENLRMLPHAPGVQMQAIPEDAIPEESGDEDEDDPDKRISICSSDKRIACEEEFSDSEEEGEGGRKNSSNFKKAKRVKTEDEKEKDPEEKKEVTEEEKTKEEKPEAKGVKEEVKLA

[8] = Cytotoxicity against human HBC4 cells by SRB assay; assay type: functional; procedure, shortened: as §1
NCI-H23 = test: Cytotoxicity against human NCI-H23 cells by SRB assay; assay type: functional; procedure, shortened: as §1
KM12 = test: Cytotoxicity against human KM12 cells by SRB assay; assay type: functional; procedure, shortened: as §1
[9] = Cytotoxicity against human RXF631L cells by SRB assay; assay type: functional; details: RXF 631; procedure, shortened: as §1
NCI-H226 = test: Cytotoxicity against human NCI-H226 cells by SRB assay; assay type: functional; procedure, shortened: as §1
[10] = Cytotoxicity against human DMS273 cells by SRB assay; assay type: functional; details: DMS-273; procedure, shortened: as §1
OVCAR-8 = test: Cytotoxicity against human OVCAR8 cells by SRB assay; assay type: functional; procedure, shortened: as §1
[11] = Cytotoxicity against human OVCAR4 cells by SRB assay; assay type: functional; details: OVCAR-4; procedure, shortened: as §1
[12] = target: T2, Protein deacetylase HDAC6 (Mus musculus, UniProt Q9Z2V5); test: Inhibition of mouse HDAC6 expressed in human 293T cells using Ac-KGLGK(Ac)-MCA as substrate after 30 mins by fluorescence assay; assay type: cell-based
T2 sequence (Q9Z2V5 whole entry): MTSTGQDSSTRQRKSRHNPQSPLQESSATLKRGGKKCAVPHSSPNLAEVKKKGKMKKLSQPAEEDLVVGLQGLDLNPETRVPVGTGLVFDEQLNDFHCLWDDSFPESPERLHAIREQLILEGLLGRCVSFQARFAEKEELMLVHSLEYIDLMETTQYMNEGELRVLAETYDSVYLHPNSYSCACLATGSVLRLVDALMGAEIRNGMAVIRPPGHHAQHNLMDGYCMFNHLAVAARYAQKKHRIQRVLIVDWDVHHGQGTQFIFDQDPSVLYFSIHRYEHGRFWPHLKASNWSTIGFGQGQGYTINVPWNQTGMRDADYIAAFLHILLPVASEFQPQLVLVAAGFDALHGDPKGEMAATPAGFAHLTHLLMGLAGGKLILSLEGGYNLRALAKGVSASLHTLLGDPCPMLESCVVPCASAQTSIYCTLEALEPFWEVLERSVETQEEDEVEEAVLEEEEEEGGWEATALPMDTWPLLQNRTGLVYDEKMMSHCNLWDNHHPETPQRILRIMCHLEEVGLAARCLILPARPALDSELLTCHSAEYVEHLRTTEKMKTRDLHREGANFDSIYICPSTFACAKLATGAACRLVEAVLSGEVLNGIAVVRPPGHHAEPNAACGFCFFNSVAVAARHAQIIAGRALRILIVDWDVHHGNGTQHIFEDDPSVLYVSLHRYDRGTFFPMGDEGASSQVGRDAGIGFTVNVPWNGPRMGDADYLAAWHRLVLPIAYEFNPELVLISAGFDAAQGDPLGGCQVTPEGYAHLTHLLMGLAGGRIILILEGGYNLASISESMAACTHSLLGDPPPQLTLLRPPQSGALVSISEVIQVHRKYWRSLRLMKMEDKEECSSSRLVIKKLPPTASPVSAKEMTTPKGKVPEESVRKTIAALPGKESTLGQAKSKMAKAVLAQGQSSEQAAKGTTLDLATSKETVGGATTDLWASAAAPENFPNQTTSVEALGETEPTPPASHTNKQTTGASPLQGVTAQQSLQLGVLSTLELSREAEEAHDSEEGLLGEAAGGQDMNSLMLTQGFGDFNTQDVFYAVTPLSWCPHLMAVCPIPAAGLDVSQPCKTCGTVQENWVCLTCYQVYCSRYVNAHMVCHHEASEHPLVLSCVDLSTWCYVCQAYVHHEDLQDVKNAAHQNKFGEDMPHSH

Histone deacetylase 1 [13] = target: T1, Histone deacetylase 1; test: Ratio of FK228 IC50 to compound IC50 for human HDAC1 expressed in human 293T cells; assay type: cell-based
Procedure, shortened: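 FLAG-tagged human HDAC1 was expressed transiently in 293T cells (pcDNA3-HDAC1), immunoprecipitated with anti-FLAG M2 and eluted with FLAG peptide. Enzyme was incubated with 2 mM stock Ac-KGLGK(Ac)-MCA in 20 mM Tris-HCl pH 8.0, 150 mM NaCl, 10% glycerol, 100 μM DTT, for 30 min at 37 °C. Trypsin then released AMC, read by fluorescence. IC50 is the mean of ≥3 dose-response curves; FK228 reference run alongside.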

ACHN = test: Cytotoxicity against human ACHN cells by SRB assay; assay type: functional; procedure, shortened: as §1
[14] = Cytotoxicity against human SNB78 cells by SRB assay; assay type: functional; details: SNB-78; procedure, shortened: as §1
[15] = Cytotoxicity against human MKN1 cells by SRB assay; assay type: functional; details: MKN-1; procedure, shortened: as §1
[16] = Cytotoxicity against human MKN7 cells by SRB assay; assay type: functional; details: MKN-7; procedure, shortened: as §1
HCT-15 = test: Cytotoxicity against human HCT15 cells by SRB assay; assay type: functional; procedure, shortened: as §1
[17] = Cytotoxicity against human MKN28 cells by SRB assay; assay type: functional; details: MKN-28; procedure, shortened: as §1
[18] = Cytotoxicity against human OVCAR5 cells by SRB assay; assay type: functional; details: OVCAR-5; procedure, shortened: as §1

Ratio IC50 [1]: 1640
IC50 (Histone deacetylase 1 [7]): 1.2 nM
IC50 [12]: 1970 nM
Ratio IC50 (Histone deacetylase 1 [13]): 3
Compound: CSCC[C@H]1NC(=O)C[C@H]2/C=C/CCSSC[C@@H](NC1=O)C(=O)N[C@H](C(C)C)[C@@H](O)CC(=O)O2
GI50 (SF-295): 3 nM
GI50 (HT-29): 0.65 nM
GI50 (MDA-MB-231): 1.8 nM
GI50 (SNB-75): 3.6 nM
GI50 (SF-539): 0.72 nM
GI50 (LOX IMVI): 0.5 nM
GI50 (HCC 2998): 0.67 nM
GI50 (St-4): 8.1 nM
GI50 [2]: 0.97 nM
GI50 (NCI-H460): 0.91 nM
GI50 [3]: 7.6 nM
GI50 (U-251): 2.2 nM
GI50 [4]: 4 nM
GI50 (NCI-H522): 0.2 nM
GI50 [5]: 7.8 nM
GI50 (SF-268): 1.8 nM
GI50 (SK-OV-3): 0.78 nM
GI50 (MCF7): 2 nM
GI50 (DU-145): 0.82 nM
GI50 (A549): 0.57 nM
GI50 (HCT-116): 0.51 nM
GI50 [6]: 1.8 nM
GI50 (PC-3): 4.4 nM
GI50 (OVCAR-3): 2.2 nM
GI50 [8]: 3 nM
GI50 (NCI-H23): 0.64 nM
GI50 (KM12): 0.76 nM
GI50 [9]: 1.3 nM
GI50 (NCI-H226): 0.47 nM
GI50 [10]: 3 nM
GI50 (OVCAR-8): 0.68 nM
GI50 [11]: 5.8 nM
GI50 (ACHN): 3.4 nM
GI50 [14]: 460 nM
GI50 [15]: 0.67 nM
GI50 [16]: 4.1 nM
GI50 (HCT-15): 300 nM
GI50 [17]: 8.5 nM
GI50 [18]: 1 nM

Ratio IC50 [1]: 992
IC50 (Histone deacetylase 1 [7]): 1 nM
IC50 [12]: 992 nM
Ratio IC50 (Histone deacetylase 1 [13]): 3
Compound: CC[C@H](C)[C@H]1NC(=O)[C@H]2CSSCC/C=C/[C@H](CC(=O)N[C@H](CCSC)C(=O)N2)OC(=O)C[C@@H]1O [THAILANDEPSIN A]
GI50 (SF-295): 2.3 nM
GI50 (HT-29): 0.74 nM
GI50 (MDA-MB-231): 2.6 nM
GI50 (SNB-75): 1.4 nM
GI50 (SF-539): 0.7 nM
GI50 (LOX IMVI): 2.5 nM
GI50 (HCC 2998): 2.6 nM
GI50 (St-4): 1.1 nM
GI50 [2]: 3.2 nM
GI50 (NCI-H460): 0.53 nM
GI50 [3]: 14 nM
GI50 (U-251): 4.4 nM
GI50 [4]: 5 nM
GI50 (NCI-H522): 0.42 nM
GI50 [5]: 2.3 nM
GI50 (SF-268): 4.1 nM
GI50 (SK-OV-3): 1.9 nM
GI50 (MCF7): 2.8 nM
GI50 (DU-145): 3.1 nM
GI50 (A549): 0.85 nM
GI50 (HCT-116): 0.51 nM
GI50 [6]: 2.9 nM
GI50 (PC-3): 8.3 nM
GI50 (OVCAR-3): 2.8 nM
GI50 [8]: 3.8 nM
GI50 (NCI-H23): 3.3 nM
GI50 (KM12): 3.6 nM
GI50 [9]: 2.3 nM
GI50 (NCI-H226): 2.7 nM
GI50 [10]: 2.7 nM
GI50 (OVCAR-8): 0.72 nM
GI50 [11]: 5 nM
GI50 (ACHN): 6.6 nM
GI50 [14]: 11 nM
GI50 [15]: 2.5 nM
GI50 [16]: 10 nM
GI50 (HCT-15): 100 nM
GI50 [17]: 16 nM
GI50 [18]: 1.6 nM

Ratio IC50 [1]: 485
Compound: CC(C)[C@H]1NC(=O)[C@H]2CSSCC/C=C/[C@H](CC(=O)N[C@H](C)C(=O)N2)OC(=O)C[C@@H]1O
